Data set [1] concerns the target T1, Metabotropic glutamate receptor 5 (Rattus norvegicus, UniProt P31424). Briefly: Positive allosteric modulation at rat mGluR5 receptor expressed in HEK293 cells assessed as glutamate-induced calcium fluorescence by Fluo-4/AM dye-based fluorescence assay. It counts as functional, cell-based.
The target in data set [2] is Metabotropic glutamate receptor 5 (Rattus norvegicus) (UniProt P31424). Put plainly: Positive allosteric modulation at rat mGluR5 receptor expressed in HEK293 cells assessed as glutamate-induced calcium fluorescence at 30 uM by Fluo-4/AM dye-based fluorescence assay in relative to glutamate. It counts as functional, cell-based.
Sequence of Metabotropic glutamate receptor 5 (Rattus norvegicus) (P31424 21-1203 limits assumed): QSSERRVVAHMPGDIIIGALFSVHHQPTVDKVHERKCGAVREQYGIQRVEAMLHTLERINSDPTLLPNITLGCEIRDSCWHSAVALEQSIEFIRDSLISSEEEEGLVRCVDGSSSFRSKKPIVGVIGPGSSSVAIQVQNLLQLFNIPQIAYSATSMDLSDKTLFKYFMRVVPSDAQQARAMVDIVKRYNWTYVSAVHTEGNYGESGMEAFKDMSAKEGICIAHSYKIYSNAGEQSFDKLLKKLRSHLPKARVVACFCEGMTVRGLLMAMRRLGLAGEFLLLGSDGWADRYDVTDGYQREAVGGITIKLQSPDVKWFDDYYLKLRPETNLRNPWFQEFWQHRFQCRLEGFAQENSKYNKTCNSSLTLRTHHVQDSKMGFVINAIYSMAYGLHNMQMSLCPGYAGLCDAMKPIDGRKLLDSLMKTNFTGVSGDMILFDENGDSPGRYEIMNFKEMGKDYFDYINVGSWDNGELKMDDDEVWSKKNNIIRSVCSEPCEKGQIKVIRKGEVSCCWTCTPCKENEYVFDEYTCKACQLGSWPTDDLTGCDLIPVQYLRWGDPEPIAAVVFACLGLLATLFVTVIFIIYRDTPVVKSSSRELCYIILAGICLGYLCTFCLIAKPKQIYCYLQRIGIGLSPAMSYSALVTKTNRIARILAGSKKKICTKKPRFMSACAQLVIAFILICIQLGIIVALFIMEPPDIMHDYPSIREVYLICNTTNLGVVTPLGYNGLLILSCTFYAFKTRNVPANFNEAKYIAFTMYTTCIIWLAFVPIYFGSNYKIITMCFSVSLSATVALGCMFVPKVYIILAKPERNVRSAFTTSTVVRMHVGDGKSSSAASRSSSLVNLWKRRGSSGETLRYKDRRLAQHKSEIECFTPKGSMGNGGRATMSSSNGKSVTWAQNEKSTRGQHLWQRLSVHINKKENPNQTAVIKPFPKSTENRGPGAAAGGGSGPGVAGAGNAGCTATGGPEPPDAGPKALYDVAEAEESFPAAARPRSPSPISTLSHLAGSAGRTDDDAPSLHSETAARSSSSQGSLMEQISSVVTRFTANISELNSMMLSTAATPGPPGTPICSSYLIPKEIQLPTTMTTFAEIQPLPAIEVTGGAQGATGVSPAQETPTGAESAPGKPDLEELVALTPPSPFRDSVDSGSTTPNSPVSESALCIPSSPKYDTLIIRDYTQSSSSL
Data set [3] has the same target. Put plainly: Potentiation of rat mGluR5 expressed in HEK293 cells assessed as glutamate-induced calcium fluorescence at 10 uM by Fluo-4/AM dye-based fluorescence assay. The data set is classed as functional, cell-based.
Data set [4] has the same target. Put plainly: Positive allosteric modulation at mGluR5 in […] cells at 30 uM by Fluo-4/AM dye-based fluorescence assay. It counts as cell-based.
For data set [5] the target is unchanged. Briefly: Displacement of [3H]3-methoxy-PEPy from rat mGluR5 receptor allosteric binding site at 30 uM. The method in brief: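 Radioligand binding uses [3H]3-methoxy-PEPy at the mGluR5 allosteric site. Displacement is read at the highest compound concentration tested, 30 μM.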
The target is the same in data set [6]. Briefly: Potentiation of rat mGluR5 receptor assessed as fold shift in glutamate concentration response curve at 10 uM relative to control.
For data set [7], the target named is Metabotropic glutamate receptor 1 (Rattus norvegicus) (UniProt P23385). Briefly: Potentiation of rat mGluR1 receptor assessed as fold shift in glutamate concentration response curve at 10 uM relative to control.
The target in data set [8] is Metabotropic glutamate receptor 2 (Rattus norvegicus) (UniProt P31421). Briefly: Potentiation of rat mGluR2 receptor assessed as fold shift in glutamate concentration response curve at 10 uM relative to control.
Data set [9] concerns the target Metabotropic glutamate receptor 3 (Rattus norvegicus) (UniProt P31422). Briefly: Potentiation of rat mGluR3 receptor assessed as fold shift in glutamate concentration response curve at 10 uM relative to control.
For data set [10], the target named is Metabotropic glutamate receptor 4 (Rattus norvegicus) (UniProt P31423). Briefly: Potentiation of rat mGluR4 receptor assessed as fold shift in glutamate concentration response curve at 10 uM relative to control.
Data set [11] addresses Metabotropic glutamate receptor 6 (Rattus norvegicus) (UniProt P35349). Briefly: Potentiation of rat mGluR6 receptor assessed as fold shift in glutamate concentration response curve at 10 uM relative to control.
The target in data set [12] is Metabotropic glutamate receptor 7 (Rattus norvegicus) (UniProt P35400). Briefly: Potentiation of rat mGluR7 receptor assessed as fold shift in glutamate concentration response curve at 10 uM relative to control.
Sequence of Metabotropic glutamate receptor 7 (Rattus norvegicus) (P35400 whole entry): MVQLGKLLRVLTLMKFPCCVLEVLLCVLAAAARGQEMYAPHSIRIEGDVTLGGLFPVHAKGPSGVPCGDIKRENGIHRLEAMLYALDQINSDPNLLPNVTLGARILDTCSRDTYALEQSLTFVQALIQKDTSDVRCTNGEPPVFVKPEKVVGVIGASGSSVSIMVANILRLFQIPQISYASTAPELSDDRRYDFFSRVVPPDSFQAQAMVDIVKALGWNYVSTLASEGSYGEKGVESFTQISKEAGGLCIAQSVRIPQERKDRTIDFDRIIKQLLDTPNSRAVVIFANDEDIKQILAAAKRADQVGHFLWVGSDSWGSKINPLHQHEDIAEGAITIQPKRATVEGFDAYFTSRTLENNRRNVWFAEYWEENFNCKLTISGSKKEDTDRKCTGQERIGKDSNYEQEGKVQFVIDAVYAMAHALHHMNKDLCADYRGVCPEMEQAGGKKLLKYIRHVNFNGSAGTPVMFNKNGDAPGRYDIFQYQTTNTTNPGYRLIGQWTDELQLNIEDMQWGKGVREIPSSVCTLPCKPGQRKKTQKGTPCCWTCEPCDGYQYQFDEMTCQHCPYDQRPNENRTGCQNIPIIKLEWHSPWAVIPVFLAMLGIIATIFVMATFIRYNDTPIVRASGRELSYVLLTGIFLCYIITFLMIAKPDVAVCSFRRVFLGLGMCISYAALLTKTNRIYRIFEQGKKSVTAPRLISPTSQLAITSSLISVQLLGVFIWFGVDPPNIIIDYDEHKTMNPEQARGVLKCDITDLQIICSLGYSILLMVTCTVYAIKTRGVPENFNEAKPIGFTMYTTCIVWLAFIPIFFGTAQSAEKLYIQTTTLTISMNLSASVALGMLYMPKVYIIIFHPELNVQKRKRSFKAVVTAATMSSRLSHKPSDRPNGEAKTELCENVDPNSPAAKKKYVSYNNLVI
In data set [13] the target is Metabotropic glutamate receptor 8 (Rattus norvegicus) (UniProt P70579). Put plainly: Potentiation of rat mGluR8 receptor assessed as fold shift in glutamate concentration response curve at 10 uM relative to control.
Sequence of Metabotropic glutamate receptor 8 (Rattus norvegicus) (P70579 whole entry): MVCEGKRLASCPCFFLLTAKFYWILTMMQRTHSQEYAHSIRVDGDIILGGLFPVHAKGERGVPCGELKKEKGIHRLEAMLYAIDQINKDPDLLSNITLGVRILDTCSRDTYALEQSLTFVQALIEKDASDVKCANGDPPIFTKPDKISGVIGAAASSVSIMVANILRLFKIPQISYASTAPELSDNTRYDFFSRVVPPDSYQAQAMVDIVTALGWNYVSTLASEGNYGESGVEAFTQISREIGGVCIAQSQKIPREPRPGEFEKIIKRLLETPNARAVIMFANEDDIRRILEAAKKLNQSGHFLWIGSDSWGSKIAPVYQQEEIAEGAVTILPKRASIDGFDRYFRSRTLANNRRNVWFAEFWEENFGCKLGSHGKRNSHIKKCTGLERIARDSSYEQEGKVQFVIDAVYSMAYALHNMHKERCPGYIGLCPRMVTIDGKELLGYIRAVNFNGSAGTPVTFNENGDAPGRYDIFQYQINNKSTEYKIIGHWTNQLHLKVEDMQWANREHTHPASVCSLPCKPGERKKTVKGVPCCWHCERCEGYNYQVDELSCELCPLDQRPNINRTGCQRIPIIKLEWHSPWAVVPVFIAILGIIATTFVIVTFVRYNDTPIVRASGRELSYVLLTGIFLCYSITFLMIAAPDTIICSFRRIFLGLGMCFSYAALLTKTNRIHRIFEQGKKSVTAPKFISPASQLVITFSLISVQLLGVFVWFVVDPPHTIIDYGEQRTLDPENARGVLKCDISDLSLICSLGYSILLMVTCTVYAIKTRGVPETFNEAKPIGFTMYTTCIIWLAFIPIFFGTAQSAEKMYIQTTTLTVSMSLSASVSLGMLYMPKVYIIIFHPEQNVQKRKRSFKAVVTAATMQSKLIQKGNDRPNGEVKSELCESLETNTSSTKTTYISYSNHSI
The test system of data set [14] is Plasma. Briefly: Plasma protein binding in human after 4 hrs by LC-MS-MS. The data set is classed as ADME, cell-free.
Data set [15] deals with Plasma. Put plainly: Plasma protein binding in Sprague-Dawley rat after 4 hrs by LC-MS-MS. The data set is classed as ADME, cell-free.
Data set [16] can be described thus: Metabolic stability in human liver microsome assessed as compound remaining after 60 mins by LC-MS-MS. It counts as ADME. To be noted: liver microsomes, read-out: Stability.
The nature of data set [17]: Metabolic stability in Sprague-Dawley rat liver microsome assessed as compound remaining after 60 mins by LC-MS-MS. It counts as ADME. The following applies: liver microsomes, read-out: Stability.
The nature of data set [18]: Aqueous solubility of the compound in 0.01 N HCl buffer at pH 2 by HPLC. The data set is classed as physicochemical.
A short description of data set [19]: Aqueous solubility of the compound in 0.1 M citrate buffer at pH 4 by HPLC. The data set is classed as physicochemical.
Data set [20] is described as follows: Aqueous solubility of the compound in 0.2M sodium phosphate buffer at pH 7.4 by HPLC. It counts as physicochemical.
The nature of data set [21]: Passive transcellular permeability of the compound by PAMPA. It counts as ADME. To be noted: read-out: permeability.
The subject of the next data set is Rattus norvegicus. Briefly: Reversal of amphetamine-induced hyperlocomotion in Sprague-Dawley rat at 56.6 mg/kg, ip administered 30 mins before amphetamine challenge measured for 60 mins. It counts as functional, organism-based. The arrangement: dose 56.6 mg/kg. The method in brief:
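Rats get vehicle or 56.6 mg/kg compound ip in 20% HP β-cyclodextrin 30 min before 1 mg/kg sc amphetamine, given at 60 min. Ambulations (beam breaks per 5 min interval) are counted for a further 60 min. Groups are 12−14 rats, shown as mean ± SEM, compared with the vehicle + amphetamine group by Dunnett's test.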

The target in data set [22] is T1, Metabotropic glutamate receptor 5. Put plainly: Negative allosteric modulation at rat mGluR5 receptor.

Active and inactive are the calls of the source. The calls are words filed in the database; no cut-off is given here.

T1 sequence (P31424 whole entry): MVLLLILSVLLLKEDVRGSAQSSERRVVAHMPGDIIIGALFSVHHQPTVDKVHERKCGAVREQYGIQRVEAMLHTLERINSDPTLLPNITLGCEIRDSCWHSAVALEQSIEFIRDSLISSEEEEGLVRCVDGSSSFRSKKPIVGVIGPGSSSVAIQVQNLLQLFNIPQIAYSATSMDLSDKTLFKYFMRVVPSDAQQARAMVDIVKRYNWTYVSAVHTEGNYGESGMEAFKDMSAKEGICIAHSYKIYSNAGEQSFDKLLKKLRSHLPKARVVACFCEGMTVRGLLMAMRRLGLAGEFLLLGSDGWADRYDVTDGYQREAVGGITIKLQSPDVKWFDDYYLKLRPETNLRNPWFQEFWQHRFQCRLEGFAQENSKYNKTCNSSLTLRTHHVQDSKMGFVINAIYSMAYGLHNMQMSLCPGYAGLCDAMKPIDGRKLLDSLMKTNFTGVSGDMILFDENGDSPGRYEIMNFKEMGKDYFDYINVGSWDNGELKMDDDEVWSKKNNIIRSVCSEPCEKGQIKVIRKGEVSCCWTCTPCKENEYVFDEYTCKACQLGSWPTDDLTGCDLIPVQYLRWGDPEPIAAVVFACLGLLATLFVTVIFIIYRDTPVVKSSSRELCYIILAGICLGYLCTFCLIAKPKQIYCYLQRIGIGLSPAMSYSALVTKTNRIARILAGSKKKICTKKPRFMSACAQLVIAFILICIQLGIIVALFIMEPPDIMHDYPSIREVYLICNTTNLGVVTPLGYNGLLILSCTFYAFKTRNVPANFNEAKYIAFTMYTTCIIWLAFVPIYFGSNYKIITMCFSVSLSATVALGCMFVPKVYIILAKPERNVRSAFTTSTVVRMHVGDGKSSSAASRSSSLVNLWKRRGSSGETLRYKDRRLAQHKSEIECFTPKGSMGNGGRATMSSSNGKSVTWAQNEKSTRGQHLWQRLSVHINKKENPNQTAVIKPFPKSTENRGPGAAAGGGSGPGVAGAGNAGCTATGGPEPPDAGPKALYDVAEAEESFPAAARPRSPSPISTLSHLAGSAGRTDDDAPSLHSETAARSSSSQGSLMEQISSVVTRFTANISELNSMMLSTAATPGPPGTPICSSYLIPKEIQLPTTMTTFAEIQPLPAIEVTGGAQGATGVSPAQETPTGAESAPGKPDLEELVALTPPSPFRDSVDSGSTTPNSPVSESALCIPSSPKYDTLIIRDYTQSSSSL
Sequence of Metabotropic glutamate receptor 6 (Rattus norvegicus) (P35349 whole entry): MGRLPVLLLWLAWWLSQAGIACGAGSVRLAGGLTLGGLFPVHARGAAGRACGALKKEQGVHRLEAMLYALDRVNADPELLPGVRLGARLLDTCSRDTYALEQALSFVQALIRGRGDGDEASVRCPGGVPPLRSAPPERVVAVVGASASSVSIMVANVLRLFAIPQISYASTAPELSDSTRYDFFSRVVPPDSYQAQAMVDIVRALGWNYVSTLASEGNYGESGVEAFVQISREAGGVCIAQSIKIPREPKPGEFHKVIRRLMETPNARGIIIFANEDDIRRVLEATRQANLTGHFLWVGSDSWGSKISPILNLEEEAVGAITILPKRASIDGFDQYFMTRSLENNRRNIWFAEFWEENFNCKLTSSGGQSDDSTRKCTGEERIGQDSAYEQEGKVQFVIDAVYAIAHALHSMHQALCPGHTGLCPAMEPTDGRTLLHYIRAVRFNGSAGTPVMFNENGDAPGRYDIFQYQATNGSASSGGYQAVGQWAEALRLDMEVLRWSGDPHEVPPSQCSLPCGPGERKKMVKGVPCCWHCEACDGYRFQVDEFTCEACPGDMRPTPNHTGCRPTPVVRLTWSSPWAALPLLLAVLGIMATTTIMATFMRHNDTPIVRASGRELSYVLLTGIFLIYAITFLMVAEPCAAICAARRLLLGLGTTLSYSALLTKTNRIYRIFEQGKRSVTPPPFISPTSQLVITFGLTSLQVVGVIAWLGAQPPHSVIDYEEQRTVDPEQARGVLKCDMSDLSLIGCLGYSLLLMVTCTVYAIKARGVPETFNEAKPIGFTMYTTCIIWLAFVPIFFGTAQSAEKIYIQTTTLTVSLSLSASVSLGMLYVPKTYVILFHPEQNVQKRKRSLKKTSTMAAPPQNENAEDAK

Regarding `O=C(COCc1ccccc1)N1CCN(c2ncccn2)CC1`, in data set [1] (hek293), the EC50 entry is given as “Not Active”.

`COc1ccccc1N1CCN(C(=O)COCc2ccccc2)CC1`: the EC50 in data set [1] (read-out: EC50) is 9.2 µM. In data set [2], the Activity was determined as 86%.

Regarding `O=C(COCc1ccccc1)N1CCN(c2cccnc2)CC1`, the half-maximal effective concentration (EC50) entry in [1] (hek293) is “Not Active”.

For `O=C(COCc1ccccc1)N1CCN(c2ccccc2Cl)CC1`, the concentration for a half-maximal effect (EC50) in data set [1] (read-out: EC50) worked out at 0.82 µM. The Activity in [2] amounted to 90%.

For the compound `N#Cc1ccccc1N1CCN(C(=O)COCc2ccccc2)CC1`, the EC50 in data set [1] (read-out: EC50) was determined as 1.6 µM. Besides, the Activity is 78% in data set [2] and < 10% in data set [4]. Also, the outcome (in [3]; with Rattus norvegicus) was Active. In addition, the result in data set [5], in data set [7], in data set [8], in data set [9], in [10] and in data set [11] was inactive. Also, the outcome in [12] and in data set [13] was inactive. In data set [6], the fold change (FC) worked out at 12. Further, the PPB in the data set with Plasma [14] amounted to 94%; with Plasma [15], 90%. In addition, the remaining at 1 h in data set [16] and in [17] was < 5% throughout. Moreover, the solubility in data set [18], in data set [19] and in [20] was > 80 µM throughout. Moreover, in data set [21], the Papp worked out at 2.2 ×10⁻⁶ cm/s.

Regarding `O=C(COCc1ccccc1)N1CCN(c2nccs2)CC1`, in [1] (read-out: EC50), the EC50 is > 10 µM. Also, the Activity in data set [2] is 30%.

Take `O=C(COCc1ccccc1)N1CCN(c2nc3ccccc3s2)CC1`: the concentration giving a half-maximal response (EC50) in data set [1] (read-out: EC50) was > 10 µM. Also, the Activity in data set [2] was found to be 66%.

For the compound `N#Cc1cccnc1N1CCN(C(=O)COCc2ccccc2)CC1`, the concentration giving a half-maximal response (EC50) in [1] (read-out: EC50) is > 10 µM. Moreover, in data set [2], the Activity is 33%.

On to `O=C(COCc1ccccc1)N1CCN(c2ccccc2[N+](=O)[O-])CC1`, for which, in data set [1] (read-out: EC50), the concentration giving a half-maximal response (EC50) was determined as 1.8 µM. Besides, the Activity in [2] was found to be 81%.

As to `O=C(COCc1ccccc1)N1CCN(c2ccccn2)CC1`, the EC50 in data set [1] (read-out: EC50) was 5.4 µM. The Activity in data set [2] worked out at 86%.

As to `COC(=O)c1ccccc1N1CCN(C(=O)COCc2ccccc2)CC1`, in [1] (read-out: EC50), the concentration for a half-maximal effect (EC50) is > 10 µM. The Activity in data set [2] came out at 51%.

`O=C(N1CCN(c2ccccn2)CC1)C12CC3CC(CC(C3)C1)C2` registered an IC50 in data set [22] of 0.99 µM.

For `O=C(COCc1ccccc1)N1CCN(c2ncccc2C(F)(F)F)CC1`, the concentration giving a half-maximal response (EC50) in data set [1] (read-out: EC50) was determined as 4.3 µM. For the same compound, in data set [2], the Activity was 70%.

Source of the values: ChEMBL document CHEMBL1687701, “Discovery of N-Aryl Piperazines as Selective mGlu(5) Potentiators with Efficacy in a Rodent Model Predictive of Anti-Psychotic Activity” (ACS Med Chem Lett, 2010).
